Screening results deposited in PubChem by SRMLSC.
bCat KO growth – beta-catenin-lacking colon tumor cell growth suppression; HCT116 beta-catenin knockout viability, CellTiter-Glo, 60 h; hits give low values; viability, % at 10 µM; hit rate 1.5% among 140,000;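 active = viability at or under a set limit, the compound median less 4 SD, cut at about 6% in these data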
PTEN del growth – PTEN-deleted cell growth suppression. HCT116 PTEN-null viability, CellTiter-Glo, 60 h; hits give low values. viability, % at 10 µM. hit rate 1.2% among 140,000. AID 827;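 active = viability at or below a set limit, 4 SD under the median of all tested compounds, cut at about 3.7% in these data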;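 note: PTEN knockout HCT116 line with beta catenin targeted HCT116 as companion control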
H69AR growth 86K – blocks growth of human H69AR lung tumor cells; H69AR lung tumor viability, ATP luminescence, 72 h; hits give low values; viability, % at 10 µM; hit rate 6% among 85,000;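 active = viability at or below 40%; inactive = viability above 40%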;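 note: multidrug resistant small cell line overexpressing MRP-1 efflux transporter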
HUVEC inhibit – blocks proliferation of human endothelial cells | HUVEC proliferation, CellTiter-Glo luminescence, 72 h; hits give low values | viability, % at 10 µM (by protocol) | hit rate 1.1% among 86,000;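 active = viability at or below 30%; inactive = viability above 30%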
Fibroblast inh – blocks proliferation of human lung fibroblasts | hit rate 1.1% among 85,000 | viability, % at 10 µM | AID 719 | LL 47 human lung fibroblast viability, ATP luminescence; hits give low values;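 active = viability at or below 50% in the single dose screen; inactive = viability above 50%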;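 note: compound exposure lasted 72 h before the ATP readout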
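test system = LL 47 human lung fibroblasts | amount = 1,150 fibroblasts seeded per well | medium = 15% FBS in IMEM | times = overnight cell rest, 72 h compound treatment at 37 °C | measured by = CellTiter-Glo luminescence measuring cellular ATP | read-out = viability percentage against median untreated-cell control | benchmarks = cell-only wells, no compound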
Numbers stand for hits; . = inactive; / = no result shown. Shown is part of a subset that was picked to be rich in hits.

SMILES	bCat KO growth	PTEN del growth	H69AR growth 86K	HUVEC inhibit	Fibroblast inh
CCCCCCCC(=O)NNC(=O)CC(=O)Nc1ccccc1C(=O)O	.	.	/	/	/
CCN(CC)S(=O)(=O)c1cccc(C(=O)Nc2nc3cc4c(cc3s2)OCCO4)c1	.	.	22	.	.
COc1ccc(-c2cc(-c3cc(OC)ccc3O)[nH]n2)cc1	.	.	28	.	.
COc1ccc(-c2cc(-c3ccc(OC)cc3)c(C#N)c(SC)n2)cc1	.	.	.	.	.
CCc1cc2cc(C)ccc2nc1SCC(=O)Nc1cc(C)on1	.	.	.	.	.
COc1ccc(S(=O)(=O)CCC(=O)Nc2ccc(OC)cc2OC)cc1	.	.	.	.	.
COc1ccc(NC(=O)CN(C2CCCCC2)S(C)(=O)=O)cc1OC	.	.	.	.	.
COc1cccc(N(CC(=O)NCCSc2ccc(Cl)cc2)S(C)(=O)=O)c1	.	.	.	.	.
Cc1ccc2nc(C3CCN(S(=O)(=O)c4ccc5ccccc5c4)CC3)[nH]c2c1	.	.	8.0	.	.
N=C(N)N1CCc2ccccc2C1	.	.	.	.	.
Cc1ccc(CN=Cc2[nH]c3ccc(Br)c(Cl)c3c2O)cc1	.	.	33.1	.	.
O=C(NCc1ccco1)c1cc2n(n1)C(C(F)(F)F)CC(c1ccc(Cl)c(Cl)c1)N2 (configuration not stated)	.	.	31	.	.
N#Cc1ccccc1Cn1c(=O)n(CCCC(=O)NCc2ccc3c(c2)OCO3)c(=O)c2ccccc21	.	.	40	.	.
Cc1ccccc1OCC(=O)Nc1ccc2c(c1)C(=O)c1ccccc1C2=O	.	.	/	/	/
CCOc1c(OC)cccc1C1CC(=O)Nc2cc(OC)c(OC)cc21 (configuration not stated)	.	.	/	/	/
O=C(N/N=C/C=C/c1ccccc1)c1cccc(Br)c1	.	.	37.5	.	.
CN=C1CC(SC)=C1c1ccc(C)cc1	.	.	38	.	33
